Reference: PMC12574688 (European journal of medicinal chemistry, 2025)
Like-named read-outs stand apart in the source and are kept apart here. One block for each compound: values may come before it.

How the values were obtained:
MDA.MB.231 cells = assay: Colony formation assay; type: cell-based; conditions: varying concentrations
[1] = system: AKT phosphorylation in BT-20 cells; assay: Western blot of AKT phosphorylation; type: cell-based; conditions: vs control, preliminary western blot (Figure S3)
HCC1806 cells = assay: Colony formation assay; type: cell-based; conditions: single concentration of 10 μM
BT-20 cells = assay: Colony formation assay; type: cell-based; conditions: varying concentrations
MDA.MB.231 cell line = assay: MTT cytotoxicity / cell viability assay; type: cell-based
BRK = BRK (Homo sapiens, UniProt Q13882); assay: BRK biochemical inhibitory assay; conditions: for inhibition at 2 µM: read-out: % BRK Inhibition
Chain of BRK (Q13882 whole entry): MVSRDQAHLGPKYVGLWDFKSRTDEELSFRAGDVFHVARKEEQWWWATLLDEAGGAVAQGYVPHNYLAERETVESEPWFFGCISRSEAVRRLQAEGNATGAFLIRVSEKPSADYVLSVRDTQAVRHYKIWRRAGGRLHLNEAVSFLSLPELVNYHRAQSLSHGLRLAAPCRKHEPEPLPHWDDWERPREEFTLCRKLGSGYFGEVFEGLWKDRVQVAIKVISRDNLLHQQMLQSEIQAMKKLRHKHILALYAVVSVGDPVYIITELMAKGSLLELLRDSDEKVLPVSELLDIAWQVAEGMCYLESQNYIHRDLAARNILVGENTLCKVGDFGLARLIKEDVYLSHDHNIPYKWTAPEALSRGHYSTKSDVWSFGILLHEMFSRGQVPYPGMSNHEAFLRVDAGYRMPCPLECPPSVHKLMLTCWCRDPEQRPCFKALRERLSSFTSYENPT
In short: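 Human BRK kinase pre-incubated with test compound for 10 min, then substrate and ATP mix added. Kinase reaction run 1 h. ADP-Glo reagent added for 40 min, then kinase detection reagent for 45 min. Luminescence read. Single-point screens run at 2 μM and at 0.2 μM test compound, given as % BRK inhibition.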

Structure (SMILES): Oc1cccc(Nc2ccnc3[nH]c4ccccc4c23)c1 [Compound 4f, tilfrinib]
colony formation (MDA.MB.231 cells): reduce the colony formation
AKT phosphorylation [1]: increase in AKT phosphorylation
colony formation (HCC1806 cells): reduce the colony formation
colony formation (BT-20 cells): reduce the colony formation
Cellular assay MDA.MB.231 % Inhibition 10 μM (MDA.MB.231 cell line; MTT, 10 μM, 72h treatment): 31.40%
cytotoxicity in viability studies (MDA.MB.231 cell line; viability studies, in words): minimal cytotoxicity
Biochemical assay % Inhibition 0.2 μM (BRK; 0.2 μM, ADP-Glo (Table 3)): 86%
Biochemical assay % Inhibition 2 μM (BRK; 2 μM, ADP-Glo (Table 3)): 100%
IC50 (BRK; read-out: BRK IC50, enzymatic inhibition): 25 nM
IC50 (BRK; read-out: Biochemical assay IC50, ADP-Glo (Table 3)): 25.7 ± 5.05 nM
% BRK Inhibition (BRK; single point, 2 μM, ADP-Glo, pyrimido-indole derivatives (Table 1)): 100.0 ± 7.8%

inhibition at 2 µM (BRK): 29.6 ± 22.9%
Structure (SMILES): Oc1cccc(-c2cncc(Cl)n2)c1 [Compound 26, 3-(6-chloropyrazin-2-yl)phenol]

inhibition at 2 µM (BRK): 48.9 ± 8.9%
Structure (SMILES): Oc1cccc(-c2cnc3ccccc3n2)c1 [Compound 32, 3-(quinoxalin-2-yl)phenol]

inhibition at 2 µM (BRK): 76.1 ± 7.3%
Structure (SMILES): Oc1cccc(Nc2ncnc3cc(Br)ccc23)c1 [Compound 35, 3-((7-bromoquinazolin-4-yl)amino)phenol]
